Results from ChEMBL document CHEMBL5058577, “EUbOPEN Chemogenomics Library 2 (Multiplex)” (2022).

Test system: Fibroblast
Assay: Multiplex assay against human fibroblast
Assay type: toxicity, cell-based
Procedure, shortened: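 Live cells carried four stains from seeding: Hoechst33342, BioTracker Green Microtubule Cytoskeleton Dye, MitoTracker Red and Annexin V Alexa Fluor 680. They were imaged on a CQ1 microscope at 37°C and 5% CO2 after compound addition. Using CellPathfinder machine-learning gating, cells were split into Hoechst high-intensity objects or normal cells, normal cells into healthy, pyknosed or fragmented nuclei, and pyknosed cells into mitotic or apoptotic; tubulin, mitochondrial-mass and membrane-permeability phenotypes are per cents of healthy-nucleus cells.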

[1] = 12 h, 1 µM, compound concentration 1 uM, replicate 1
[2] = 12 h, 1 µM, compound concentration 1 uM, replicate 2
[3] = 12 h, 10 µM, compound concentration 10 uM, replicate 1
[4] = 12 h, 10 µM, compound concentration 10 uM, replicate 2
[5] = 24 h, 1 µM, compound concentration 1 uM, replicate 1
[6] = 24 h, 1 µM, compound concentration 1 uM, replicate 2
[7] = 24 h, 10 µM, compound concentration 10 uM, replicate 1
[8] = 24 h, 10 µM, compound concentration 10 uM, replicate 2
[9] = 48 h, 1 µM, compound concentration 1 uM, replicate 1
[10] = 48 h, 1 µM, compound concentration 1 uM, replicate 2
[11] = 48 h, 10 µM, compound concentration 10 uM, replicate 1
[12] = 48 h, 10 µM, compound concentration 10 uM, replicate 2

CC(C)c1noc(N2CCC(COc3ccc(-c4ccc(S(C)(=O)=O)cc4)nc3)CC2)n1 [GSK-1292263]
Population Apoptotic (%) [1]: 38% | Population Fragmented Nuclei (%) [1]: 14% | Population Healthy Nuclei (%) [1]: 74% | Population Hoechst High Intensity Objects (%) [1]: 2% | Population Membrane Permeable-Phenotype (%) [1]: 0% | Population Mitochondria Different-Phenotype (%) [1]: 1% | Population Mitotic Cells (%) [1]: 61% | Population Normal (%) [1]: 97% | Population Pyknosed Nuclei (%) [1]: 11% | Population Tubulin-Different-Phenotype (%) [1]: 21% | Total Cell Count [1]: 189 | Population Apoptotic (%) [2]: 29% | Population Fragmented Nuclei (%) [2]: 18% | Population Healthy Nuclei (%) [2]: 50% | Population Hoechst High Intensity Objects (%) [2]: 6% | Population Membrane Permeable-Phenotype (%) [2]: 4% | Population Mitochondria Different-Phenotype (%) [2]: 5% | Population Mitotic Cells (%) [2]: 70% | Population Normal (%) [2]: 93% | Population Pyknosed Nuclei (%) [2]: 31% | Population Tubulin-Different-Phenotype (%) [2]: 41% | Total Cell Count [2]: 149 | Population Apoptotic (%) [3]: 39% | Population Fragmented Nuclei (%) [3]: 8% | Population Healthy Nuclei (%) [3]: 65% | Population Hoechst High Intensity Objects (%) [3]: 3% | Population Membrane Permeable-Phenotype (%) [3]: 1% | Population Mitochondria Different-Phenotype (%) [3]: 5% | Population Mitotic Cells (%) [3]: 60% | Population Normal (%) [3]: 96% | Population Pyknosed Nuclei (%) [3]: 26% | Population Tubulin-Different-Phenotype (%) [3]: 39% | Total Cell Count [3]: 162 | Population Apoptotic (%) [4]: 35% | Population Fragmented Nuclei (%) [4]: 26% | Population Healthy Nuclei (%) [4]: 45% | Population Hoechst High Intensity Objects (%) [4]: 2% | Population Membrane Permeable-Phenotype (%) [4]: 6% | Population Mitochondria Different-Phenotype (%) [4]: 10% | Population Mitotic Cells (%) [4]: 64% | Population Normal (%) [4]: 97% | Population Pyknosed Nuclei (%) [4]: 27% | Population Tubulin-Different-Phenotype (%) [4]: 61% | Total Cell Count [4]: 145 | Population Apoptotic (%) [5]: 50% | Population Fragmented Nuclei (%) [5]: 9% | Population Healthy Nuclei (%) [5]: 78% | Population Hoechst High Intensity Objects (%) [5]: 3% | Population Membrane Permeable-Phenotype (%) [5]: 1% | Population Mitochondria Different-Phenotype (%) [5]: 0% | Population Mitotic Cells (%) [5]: 50% | Population Normal (%) [5]: 96% | Population Pyknosed Nuclei (%) [5]: 11% | Population Tubulin-Different-Phenotype (%) [5]: 17% | Total Cell Count [5]: 182 | Population Apoptotic (%) [6]: 44% | Population Fragmented Nuclei (%) [6]: 20% | Population Healthy Nuclei (%) [6]: 53% | Population Hoechst High Intensity Objects (%) [6]: 7% | Population Membrane Permeable-Phenotype (%) [6]: 4% | Population Mitochondria Different-Phenotype (%) [6]: 2% | Population Mitotic Cells (%) [6]: 55% | Population Normal (%) [6]: 92% | Population Pyknosed Nuclei (%) [6]: 25% | Population Tubulin-Different-Phenotype (%) [6]: 41% | Total Cell Count [6]: 142 | Population Apoptotic (%) [7]: 52% | Population Fragmented Nuclei (%) [7]: 12% | Population Healthy Nuclei (%) [7]: 67% | Population Hoechst High Intensity Objects (%) [7]: 2% | Population Membrane Permeable-Phenotype (%) [7]: 1% | Population Mitochondria Different-Phenotype (%) [7]: 5% | Population Mitotic Cells (%) [7]: 47% | Population Normal (%) [7]: 97% | Population Pyknosed Nuclei (%) [7]: 20% | Population Tubulin-Different-Phenotype (%) [7]: 50% | Total Cell Count [7]: 168 | Population Apoptotic (%) [8]: 46% | Population Fragmented Nuclei (%) [8]: 21% | Population Healthy Nuclei (%) [8]: 55% | Population Hoechst High Intensity Objects (%) [8]: 3% | Population Membrane Permeable-Phenotype (%) [8]: 10% | Population Mitochondria Different-Phenotype (%) [8]: 10% | Population Mitotic Cells (%) [8]: 53% | Population Normal (%) [8]: 96% | Population Pyknosed Nuclei (%) [8]: 23% | Population Tubulin-Different-Phenotype (%) [8]: 56% | Total Cell Count [8]: 123 | Population Apoptotic (%) [9]: 66% | Population Fragmented Nuclei (%) [9]: 19% | Population Healthy Nuclei (%) [9]: 74% | Population Hoechst High Intensity Objects (%) [9]: 3% | Population Membrane Permeable-Phenotype (%) [9]: 0% | Population Mitochondria Different-Phenotype (%) [9]: 1% | Population Mitotic Cells (%) [9]: 33% | Population Normal (%) [9]: 96% | Population Pyknosed Nuclei (%) [9]: 6% | Population Tubulin-Different-Phenotype (%) [9]: 22% | Total Cell Count [9]: 193 | Population Apoptotic (%) [10]: 54% | Population Fragmented Nuclei (%) [10]: 27% | Population Healthy Nuclei (%) [10]: 47% | Population Hoechst High Intensity Objects (%) [10]: 8% | Population Membrane Permeable-Phenotype (%) [10]: 13% | Population Mitochondria Different-Phenotype (%) [10]: 4% | Population Mitotic Cells (%) [10]: 45% | Population Normal (%) [10]: 91% | Population Pyknosed Nuclei (%) [10]: 24% | Population Tubulin-Different-Phenotype (%) [10]: 55% | Total Cell Count [10]: 156 | Population Apoptotic (%) [11]: 63% | Population Fragmented Nuclei (%) [11]: 13% | Population Healthy Nuclei (%) [11]: 65% | Population Hoechst High Intensity Objects (%) [11]: 2% | Population Membrane Permeable-Phenotype (%) [11]: 0% | Population Mitochondria Different-Phenotype (%) [11]: 8% | Population Mitotic Cells (%) [11]: 36% | Population Normal (%) [11]: 97% | Population Pyknosed Nuclei (%) [11]: 20% | Population Tubulin-Different-Phenotype (%) [11]: 48% | Total Cell Count [11]: 164 | Population Apoptotic (%) [12]: 50% | Population Fragmented Nuclei (%) [12]: 31% | Population Healthy Nuclei (%) [12]: 51% | Population Hoechst High Intensity Objects (%) [12]: 0% | Population Membrane Permeable-Phenotype (%) [12]: 9% | Population Mitochondria Different-Phenotype (%) [12]: 14% | Population Mitotic Cells (%) [12]: 50% | Population Normal (%) [12]: 100% | Population Pyknosed Nuclei (%) [12]: 17% | Population Tubulin-Different-Phenotype (%) [12]: 76% | Total Cell Count [12]: 125
